In ChEMBL document CHEMBL4699630, “Discovery of novel pyrazolo[3,4-b]pyridine scaffold-based derivatives as potential PIM-1 kinase inhibitors in breast cancer MCF-7 cells” (Bioorg Med Chem, 2020):

Experiments:
MCF7 [1] = assay: Cytotoxicity against ERalpha-dependent human MCF7 cells assessed as reduction in cell viability incubated for 48 hrs by MTT assay; format: functional, cell-based; settings: MCF7, 48 h
Method in brief: (§1)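 Cells grown by standard culture protocols, then exposed for 48 h to serial concentrations (0.1, 1, 10, 100, 1000; unit not given) of each compound. Survival read by absorbance at 570 nm and expressed as % viability = A sample/A control ×100. IC50 fitted from concentration versus % survival; mean ± SEM of three independent values.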

MDA-MB-231 = assay: Cytotoxicity against Non-ERalpha-dependent human MDA-MB-231 cells assessed as reduction in cell viability incubated for 48 hrs by MTT assay; format: functional, cell-based; settings: MDA-MB-231, 48 h; method in brief: as §1
MCF-10A = assay: Cytotoxicity against human MCF-10A cells assessed as reduction in cell viability incubated for 48 hrs by MTT assay; format: cell-based; method in brief: as §1
[2] = target: Serine/threonine-protein kinase pim-1 (Homo sapiens, UniProt P11309); assay: Inhibition of recombinant human GST-tagged PIM1 by ELISA
Sequence of Serine/threonine-protein kinase pim-1 (P11309 whole entry): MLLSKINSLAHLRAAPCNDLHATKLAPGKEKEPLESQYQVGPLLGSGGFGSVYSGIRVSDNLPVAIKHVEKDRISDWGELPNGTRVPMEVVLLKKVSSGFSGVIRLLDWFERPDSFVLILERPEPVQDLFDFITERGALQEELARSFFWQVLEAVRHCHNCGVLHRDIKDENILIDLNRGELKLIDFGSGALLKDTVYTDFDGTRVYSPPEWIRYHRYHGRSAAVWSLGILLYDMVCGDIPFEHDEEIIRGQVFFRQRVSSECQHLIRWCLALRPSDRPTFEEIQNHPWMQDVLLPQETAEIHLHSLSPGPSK
Method in brief: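 PIM-1 kinase activity measured with the HTScan Pim-1 kinase assay kit, following the kit instructions. Compounds dissolved in DMSO and tested at four serial concentrations; IC50 derived from these.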

MCF7 [3] = assay: Induction of apoptosis in human MCF7 cells assessed as early apoptotic cells at 5.61 uM incubated for 48 hrs by Annexin V-FITC/propidium iodide staining based flow cytometric analysis (reference value: 0.43 %); format: functional
MCF7 [4] = assay: Induction of apoptosis in human MCF7 cells assessed as late apoptotic cells at 5.61 uM incubated for 48 hrs by Annexin V-FITC/propidium iodide staining based flow cytometric analysis (reference value: 0.16 %); format: functional
MCF7 [5] = assay: Induction of apoptosis in human MCF7 cells assessed as necrotic cells at 5.61 uM incubated for 48 hrs by Annexin V-FITC/propidium iodide staining based flow cytometric analysis (reference value: 1.05 %); format: functional
MCF7 [6] = assay: Induction of cell cycle arrest in human MCF7 cells assessed as accumulation of cells at preG1 phase at 5.61 uM incubated for 48 hrs by propidium iodide staining based flow cytometric analysis (reference value: 1.64 %); format: functional
MCF7 [7] = assay: Induction of cell cycle arrest in human MCF7 cells assessed as accumulation of cells at G0/G1 phase at 5.61 uM incubated for 48 hrs by propidium iodide staining based flow cytometric analysis (reference value: 43.92 %); format: functional
MCF7 [8] = assay: Induction of cell cycle arrest in human MCF7 cells assessed as accumulation of cells at G2/M phase at 5.61 uM incubated for 48 hrs by propidium iodide staining based flow cytometric analysis (reference value: 12.26 %); format: functional
[9] = Upregulation of P53 gene expression in human MCF7 cells at 5.61 uM incubated for 48 hrs by RT-PCR analysis relative to control; format: functional
[10] = Upregulation of MDM2 gene expression in human MCF7 cells at 5.61 uM incubated for 48 hrs by RT-PCR analysis relative to control; format: functional
[11] = Upregulation of PUMA gene expression in human MCF7 cells at 5.61 uM incubated for 48 hrs by RT-PCR analysis relative to control; format: functional
MCF7 [12] = assay: Induction of apoptosis in human MCF7 cells assessed as fold increase in caspase-3 gene expression at 5.61 uM incubated for 48 hrs by RT-PCR analysis relative to control; format: functional
MCF7 [13] = assay: Induction of apoptosis in human MCF7 cells assessed as fold increase in caspase-9 gene expression at 5.61 uM incubated for 48 hrs by RT-PCR analysis relative to control; format: functional
MCF7 [14] = assay: Induction of apoptosis in human MCF7 cells assessed as fold decrease in BCL2 gene expression at 5.61 uM incubated for 48 hrs by RT-PCR analysis relative to control; format: functional
[15] = Downregulation of PIM1 gene expression in human MCF7 cells at 5.61 uM incubated for 48 hrs by RT-PCR analysis relative to control; format: functional
MCF7 [16] = assay: Induction of apoptosis in human MCF7 cells assessed as increase in total apoptotic cells at 5.61 uM incubated for 48 hrs by Annexin V-FITC/propidium iodide staining based flow cytometric analysis relative to control; format: functional
MCF7 [17] = assay: Induction of apoptosis in human MCF7 cells assessed as increase in necrotic cells at 5.61 uM incubated for 48 hrs by Annexin V-FITC/propidium iodide staining based flow cytometric analysis relative to control; format: functional

Row | Structure (SMILES) | IC50 (MCF7 [1]) [µM] | IC50 (MDA-MB-231) [µM] | IC50 (MCF-10A) [µM] | IC50 [2] [µM] | other results
1 | CC(=O)c1nnc2c3c(-c4ccccc4Cl)c(C#N)c(O)nc3nn2c1C | 14.8 | 20.8 | – | – | –
2 | N#Cc1nnc2c3c(-c4ccccc4Cl)c(C#N)c(=O)[nH]c3nn2c1N | 6.98 | ≥ 50 | ≥ 50 | 0.043 | –
3 | Cn1nc(N)c2c(-c3ccc(-c4c(C#N)c(N)nc5c4c(N)nn5C)cc3)c(C#N)c(N)nc21 | ≥ 50 | – | ≥ 50 | – | –
4 | N#Cc1nnc2c3c(-c4ccccc4Cl)c(C#N)c(O)nc3nn2c1O | 27.5 | 10.6 | – | – | –
5 | O=c1[nH]cc(F)c(=O)[nH]1 [FLUOROURACIL] | 5.8 | 15.7 | 39.7 | – | –
6 | N#Cc1c(-c2ccccc2Cl)c2c(N/N=C3\C=CC(=O)c4ccccc43)n[nH]c2[nH]c1=O | 8.71 | ≥ 50 | ≥ 50 | 0.095 | –
7 | N#Cc1c(N)nc(Sc2ccccc2)c(C#N)c1-c1ccc(-c2c(C#N)c(N)nc(Sc3ccccc3)c2C#N)cc1 | 16.8 | – | 48.7 | – | –
8 | N#Cc1c(O)nc2nn3c4cc(O)ccc4nnc3c2c1-c1ccccc1Cl | 9.12 | 39.5 | ≥ 50 | 0.087 | –
9 | N#Cc1c(N)nc2[nH]nc(N)c2c1-c1ccccc1Cl | 36.6 | – | 20.6 | – | –
10 | N#Cc1c(N)nc2[nH]nc(N)c2c1-c1ccc(-c2c(C#N)c(N)nc3[nH]nc(N)c23)cc1 | 17.9 | 35.7 | 43.6 | – | –
11 | N#Cc1c(-c2ccccc2Cl)c2c(nn3c4ccc5ccccc5c4nnc23)[nH]c1=O | ≥ 50 | 9.76 | – | – | –
12 | CCOC(=O)c1nnc2c3c(-c4ccccc4Cl)c(C#N)c(=O)[nH]c3nn2c1O | 5.61 | 38.7 | 46.8 | 0.026 | Activity (MCF7 [3]): 3.93%; Activity (MCF7 [4]): 16.29%; Activity (MCF7 [5]): 11.03%; Activity (MCF7 [6]): 31.25%; Activity (MCF7 [7]): 35.66%; Activity (MCF7 [8]): 34.58%; fold change (FC) [9]: 4.2; fold change (FC) [10]: 3.9; fold change (FC) [11]: 6.32; fold change (FC) (MCF7 [12]): 7.9; fold change (FC) (MCF7 [13]): 6.56; fold change (FC) (MCF7 [14]): 0.41; fold change (FC) [15]: 0.25; fold change (FC) (MCF7 [16]): 19.17; fold change (FC) (MCF7 [17]): 10.5
13 | N#Cc1c(-c2ccccc2Cl)c2c(nn3c4ccc(O)cc4nnc23)[nH]c1=O | 10 | 24.7 | ≥ 50 | 0.112 | –
14 | N#Cc1c(N)nc2nn3c4ccc5ccccc5c4nnc3c2c1-c1ccc(-c2c(C#N)c(N)nc3nn4c(nnc5ccc6ccccc6c54)c23)cc1 | 11.4 | 43.7 | – | – | –
15 | Cn1nc(N)c2c(-c3ccccc3Cl)c(C#N)c(N)nc21 | – | – | 53.7 | – | –
16 | N#Cc1c(N)nc2[nH]nc(N)c2c1-c1cccc(Cl)c1 | ≥ 50 | – | – | – | –
